Only some compounds are listed: those with a hit (about 0.98% of all), similar ones and a draw of the others.
PGC1a acetyl inh = lowers PGC1a acetylation signal in U2OS cells; AlphaScreen anti-acetyl-lysine; with virally co-expressed GCN5 acetyltransferase; inhibition, % at 15.6 µM; 350,000 compounds, 0.17% hits;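 active = every replicate shows inhibition of at least 40%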;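 note: 0% = neutral control wells and 100% = positive control wells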
Statin myotox sup = suppression of simvastatin myotoxicity. 330,000 compounds, 0.78% hits. C2C12 myotubes + simvastatin, ATP luminescence, 48 h; scaled: DMSO 0, geranylgeraniol control 100. rescue of ATP level, % at 7.49 µM;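 active = mean ATP rescue above about 67%, or every replicate alone reaching that limit, limit read from the data, passing the limit was not always enough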;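 note: myotubes were challenged with 10 µM simvastatin during compound exposure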
S100A4 MyoIIA = inhibitors of human S100A4 binding to myosin IIA peptide | inhibition, % at 10.7 µM | P26447 | 360,000 compounds, 0.14% hits | S100A4/TAMRA-MyoIIA peptide fluorescence polarization;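 active = mean inhibition of at least 70% across replicates, with every replicate also reaching that level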
Target sequence (P26447 whole entry, looked up): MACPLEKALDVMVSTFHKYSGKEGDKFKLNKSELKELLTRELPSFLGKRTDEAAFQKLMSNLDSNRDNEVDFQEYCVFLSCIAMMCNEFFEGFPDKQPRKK
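assay system = human S100A4 monomer with TAMRA-labelled myosin IIA peptide | also added = labelled myosin peptide probe, 5 nM | incubation = 5 min between mix addition and reading | control set = DMSO and TFP controls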
Rtt109 Vps75 = C. albicans Rtt109 histone acetyltransferase inhibition; Q5AAJ8; purified Rtt109/Vps75, ThioGlo CoA-SH fluorescence, 4 h; inhibition, % at 34.9 µM; 330,000 compounds, 0.16% hits;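 active = inhibition of at least 50% in every replicate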
Target sequence (Q5AAJ8 whole entry, looked up): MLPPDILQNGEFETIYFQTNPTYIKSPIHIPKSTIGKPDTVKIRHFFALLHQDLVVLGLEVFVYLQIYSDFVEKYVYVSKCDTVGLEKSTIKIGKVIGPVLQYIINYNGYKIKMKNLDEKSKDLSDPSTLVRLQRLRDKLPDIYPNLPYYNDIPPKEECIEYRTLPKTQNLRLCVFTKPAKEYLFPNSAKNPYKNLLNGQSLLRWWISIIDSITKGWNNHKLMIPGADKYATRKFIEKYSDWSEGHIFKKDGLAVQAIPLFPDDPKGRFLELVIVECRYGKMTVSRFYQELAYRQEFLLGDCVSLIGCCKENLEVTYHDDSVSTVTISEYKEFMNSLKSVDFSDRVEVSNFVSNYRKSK
ERAP1 inh = ERAP1 (human) enzyme inhibition. 340,000 compounds, 0.15% hits. AID 652197. inhibition, % at 10.7 µM. recombinant ERAP1, Leu-AMC fluorescence, 60 min;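 active = mean replicate inhibition of at least 30%, or all replicates individually reaching that 30% level; inactive = mean below 30% and not every replicate reaching it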;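 note: 0% = neutral control wells and 100% = L-leucinethiol positive control wells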
* = called active by the depositor; nt = not tested or not shown.

SMILES	PGC1a acetyl inh	Statin myotox sup	S100A4 MyoIIA	Rtt109 Vps75	ERAP1 inh
CN1C(=O)c2cc(NC(=O)Cc3cccs3)ccc2OC[C@H]2O[C@@H](CC(=O)NCc3ccc(-c4ccccc4)cc3)CC[C@@H]21	25	45	0	nt	-1
OCCNCCNCc1ccc(-c2ccccc2)cc1	nt	nt	-3	nt	0
OCCNc1nc(N2CCCCC2)nc2ccccc12	67*	-6	-1	-2	-3
COC(C(=O)Nc1ccc(F)cc1F)c1ccccc1 (stereo not drawn)	8	nt	nt	-6	nt
COc1ccc(C(O)(CC(C)C)C(CN2CCOCC2)c2ccccc2)cc1 (stereo not drawn)	-18	30	-4	-1	-5
COc1cc(Br)c(-c2sc(Nc3ccccc3)n[n+]2-c2ccc(F)cc2)cc1OC	6	135*	-2	6	-3
CCCNC(=O)N1[C@@H]2CN(C(=O)c3ccncc3)c3ccccc3[C@@H]2[C@@H]1CO	7	24	-6	nt	4
Cc1ccc(S(=O)(=O)N[C@H]2C=C[C@@H](CC(=O)NCCN3CCCCC3)O[C@H]2CO)cc1	105*	-1	-17	nt	0
O=C(Oc1ccc(C(=S)N2CCOCC2)cc1Br)c1ccccc1F	-7	149*	nt	-2	nt
C[C@@H]1CN([C@H](C)CO)C(=O)c2cc(NC(=O)NC3CCCCC3)ccc2O[C@@H](C)CCCCO[C@@H]1CN(C)C(=O)C1CCCCC1	nt	12	-61	nt	-4
COc1cc(C2NC(=O)C(C#N)=C(Nc3cccc(C)c3)S2)ccc1O (stereo not drawn)	nt	nt	-6	147*	2
CN(C)c1ccc(/C=C/C=C2/SC(=S)N(c3ccccc3)C2=O)cc1	5	70*	nt	0	nt
O=C(NCCS(=O)(=O)NCCCc1ccccc1)c1ccccc1	nt	nt	94*	0	1
O=C(O)CSc1nc(C(F)(F)F)cc(=O)n1-c1ccccc1	15	5	nt	-12	nt
O=c1cc(CCc2ccccc2)[nH]c(=O)[nH]1	nt	nt	3	nt	-2
CO[C@H]1CN(C)C(=O)c2cc(NC(C)=O)ccc2OC[C@H](C)N(S(=O)(=O)c2cn(C)cn2)C[C@H]1C	-3	10	-3	nt	-1
O=C(N1CCCCCC1)N1CCN(S(=O)(=O)N2CCCCC2)CC1	1	101*	nt	9	nt
Cc1ccc(NC(=O)CSCC(=O)Nc2ccc(N3CCOCC3)c(Cl)c2)cc1	-10	121*	nt	5	nt
Cc1cccn2c(=O)c3cc(C(=O)NCCC4=CCCCC4)n(C)c3nc12	-1	127*	0	-4	-4
CCOC(=O)/C(=C\c1cccnc1)C(=O)c1cc(C(C)=O)c(Nc2ccccc2)s1	84*	-150	nt	2	nt
COc1ccc(CN(CCCN2CCOCC2)S(=O)(=O)N(C)C)cc1OC	4	-5	nt	26	nt
COc1ccccc1NC(=O)N[C@H]1CC[C@@H](CCn2cc(-c3ccccc3OC)nn2)O[C@@H]1CO	5	-4	1	nt	2
CCCNC(=O)NC(=O)CSc1nnc(-c2c[nH]c3ccccc23)o1	nt	nt	-4	-2	0
C/C=C/c1ccccc1[C@H]1[C@@H](CO)N(C(=O)Nc2ccccc2F)[C@H]1C#N	-8	nt	-11	nt	1
Cc1ccc(C2/C(=C(\O)c3cnn(-c4ccccc4)c3C)C(=O)C(=O)N2CCN(C)C)o1 (stereo not drawn)	3	0	nt	11	nt
SMILES	PGC1a acetyl inh	Statin myotox sup	S100A4 MyoIIA	Rtt109 Vps75	ERAP1 inh
Cc1nnc(SC2CC(=O)N(c3ccccc3)C2=O)s1 (stereo not drawn)	4	5	nt	100*	nt
Oc1cc(O)c(CN2CCOCC2)cc1CN1CCOCC1	14	2	-3	101*	0
COc1ccc(CN(C)C[C@H]2Oc3c(NS(=O)(=O)c4ccc(C)cc4)cccc3C(=O)N([C@H](C)CO)C[C@@H]2C)cc1	-8	-1	0	nt	1
CCN1C(=O)CCCc2ccccc21	68*	4	-2	1	-1
C[C@H]1CN([C@@H](C)CO)C(=O)c2cc(C#CCC3CCCC3)cnc2O[C@@H]1CN(C)S(=O)(=O)c1cccs1	-5	-7	2	nt	2
CO[C@@H]1CN(C)C(=O)c2cc(NS(=O)(=O)c3ccccc3C)ccc2OC[C@H](C)N(C)C[C@@H]1C	1	-11	1	nt	0
CN(C)c1ccnc2sc(C(N)=O)c(N)c12	48*	34	nt	-3	nt
O=C(Nc1ccc(F)cc1)NC1CCN(Cc2nnnn2Cc2ccco2)CC1	8	95*	nt	2	nt
O=C(N[C@@H]1CC[C@H](CCNC(=O)C2CCCC2)O[C@H]1CO)c1ccccn1	1	-3	13	nt	1
Cc1noc(C)c1S(=O)(=O)N(C)C[C@H]1OCCCC[C@H](C)Oc2ccc(NS(=O)(=O)c3cccs3)cc2C(=O)N([C@@H](C)CO)C[C@@H]1C	5	nt	-8	nt	5
N#C/C(=C\c1c(Cl)cccc1Cl)c1nn(-c2ccccc2)c(-n2cccc2)c1C#N	4	-12	-5	56*	nt
CCCCCCCCCCn1c2c(c(=N)c3c1CCC3)CCC2	nt	nt	nt	77*	nt
C[C@@H]1CN([C@@H](C)CO)C(=O)c2cc(NC(=O)Nc3cccc4ccccc34)ccc2O[C@H]1CN(C)Cc1ccncc1	7	-38	-3	nt	4
COc1cc(NC(=O)c2ccco2)c(C(=O)OCC(=O)Nc2ncc(Cl)cc2Cl)cc1OC	-2	nt	nt	-13	nt
C/C=C/c1ccc([C@H]2[C@H](CO)N(C(=O)c3cnccn3)C23CN(C(=O)C2CC2)C3)cc1	-10	nt	12	nt	0
O=C1NN=C(c2ccc(Cl)cc2)CC1c1cccc(Cl)c1 (stereo not drawn)	-3	137*	nt	-7	nt
COc1ccc([Si](C)(C)[C@@H]2[C@@H](CCO)O[C@]3(C(=O)N(Cc4cccc(NC(C)=O)c4)c4ccccc43)[C@H]2C)cc1	-11	nt	30	nt	-2
C/C=C/c1ccc([C@@H]2[C@H](CO)N(C(=O)CN(C)C)C23CN(C(=O)C2CCCC2)C3)cc1	0	nt	-4	nt	0
CC1N(C)c2cc(NC(=O)c3ccco3)ccc2C1(C)C (stereo not drawn)	nt	nt	180*	14	1
Cc1ccc(CCNC(=O)C2CCCN(c3ncnc4c3nc3n4CCCCC3)C2)cc1 (stereo not drawn)	-1	15	1	-21	3
O=C(NC1CCCCC1)C(c1ccc2ncccc2c1)N(Cc1ccc(F)cc1)C(=O)c1ccc2c(c1)OCCO2 (stereo not drawn)	-9	2	-7	24	8

Screening results as filed in PubChem BioAssay.
